From ChEMBL document CHEMBL1955770, “Inhibition of S/G2 phase CDK4 reduces mitotic fidelity” (J Biol Chem, 2006)
pIC50: −log10 of the molar value. The source made the active and inactive calls. The rule behind the calls is not given here.

Columns and labels:
[1] = molecular target: Proto-oncogene tyrosine-protein kinase Src (Homo sapiens, UniProt P12931); test: Inhibition of Src using fluorescent substrate by IMAP assay
Method in brief: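 Run in-house using IMAP: phosphorylated fluorescent peptide substrate binds preferentially to immobilized metal beads, which quantifies kinase activity. ATP at 3× the Km of each enzyme.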

HeLa [2] = test: Cell cycle arrest in Rb-deficient human HeLa cells assessed as accumulation at sub-diploid phase at 2 uM after 24 hrs by FACS analysis; type: functional
Method in brief: (§1)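 Ethanol-fixed cells stained with propidium iodide/RNase A, DNA content read by FACS, phase and sub-diploid fractions calculated with ModFit.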

HeLa [3] = test: Cell cycle arrest in Rb-deficient human HeLa cells assessed as accumulation at G1 phase at 2 uM after 24 hrs by FACS analysis; type: functional; method in brief: as §1
HeLa [4] = test: Cell cycle arrest in Rb-deficient human HeLa cells assessed as accumulation at S phase at 2 uM after 24 hrs by FACS analysis; type: functional; method in brief: as §1
HCT-116 [5] = test: Cell cycle arrest in Rb-competent human HCT116 cells assessed as […] at IC50 after 24 hrs using BrdUrd staining by FACS analysis (Rvb =38 %); type: functional
HCT-116 [6] = test: Cell cycle arrest in Rb-competent human HCT116 cells assessed as accumulation at S phase at 3 times IC90 after 24 hrs using BrdUrd staining by FACS analysis (Rvb =38 %); type: functional
[7] = molecular target: Cyclin-dependent kinase 4 (Homo sapiens) (UniProt P11802); test: Inhibition of CDK4-mediated Rb phosphorylation at ser 795 in human HCT116 cells at IC90 after 4 hrs by immunoblot analysis; type: cell-based; conditions: HCT-116
Method in brief: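 Asynchronous HCT-116 cells (DMEM, 3 mM HEPES, 10% serum, 37 °C, 5% CO₂) were given increasing inhibitor doses for 4 or 24 h. Lysis in NETN with phosphatase and protease inhibitors, then SDS-PAGE, nitrocellulose transfer and immunoblot for phospho-Rb (Ser-795) with HRP secondary and chemiluminescence.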

HCT-116 [8] = test: Antiproliferative activity against human HCT116 cells assessed as inhibition of S phase after 48 hrs by MTT assay; type: functional, cell-based; conditions: HCT-116, 48 h
Method in brief: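 Cells grown in DMEM with 3 mM HEPES and 10% Serum Supreme at 37 °C, 5% CO2. Proliferation read by MTT assay 48 h after drug addition; IC50 given as mean of two separate determinations, each in duplicate.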

HeLa [9] = test: Cell cycle arrest in human HeLa cells assessed as accumulation at G1 phase at 2 uM treated 2 hr and measured 8 hr post double thymidine-synchrony release using propidium iodide staining by FACS analysis (reference value: 6 %); type: functional
HeLa [10] = test: Cell cycle arrest in human HeLa cells assessed as time delay in progression through mitosis at 2 uM treated 2 hr post double thymidine-synchrony release using propidium iodide staining by FACS analysis; type: functional
Method in brief: (§2)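 Cells harvested at set times post-release, fixed in 70% ethanol, stained with 5 μg/ml propidium iodide plus 0.5 mg/ml RNase A, and analysed by flow cytometry. Cell-cycle phase fractions calculated by ModFit.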

[11] = Cell cycle arrest in human SK-MEL-13 cells assessed as accumulation at G2/M phase at 2 uM treated 1 hr and measured 10 hr post double hydroxyurea-synchrony release using propidium iodide staining by FACS analysis (reference value: 70 %); type: functional, cell-based
Method in brief: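 SK-Mel-13 cells synchronized with 2 mM hydroxyurea, then treated with 2 μM CDK4 inhibitor or left untreated 1 h after release. Harvested at indicated times post-release, ethanol-fixed, propidium iodide/RNase stained, and DNA content read by FACS. Proportions of G1, S and G2/M cells derived with ModFit.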

A2058 [12] = test: Cell cycle arrest in human A2058 cells assessed as accumulation at G2/M phase at 2 uM treated 1 hr and measured 8 hr post double hydroxyurea-synchrony release using propidium iodide staining by FACS analysis (reference value: 48 %); type: functional
A2058 [13] = test: Cell cycle arrest in human A2058 cells assessed as accumulation at G1 phase at 2 uM treated 1 hr and measured 10 hr post double hydroxyurea-synchrony release using propidium iodide staining by FACS analysis; type: functional
A2058 [14] = test: Cell cycle arrest in human A2058 cells assessed as effect on G2/M phase progression at 2 uM treated 6 hr post double hydroxyurea-synchrony release using propidium iodide staining by FACS analysis; type: functional, cell-based
HeLa [15] = test: Cell cycle arrest at G2 phase in human HeLa cells assessed as delay in entry into mitosis at 2 uM treated 1 hr after double thymidine-synchrony release by MPM-2-based FACS analysis (reference value: 8 hrs); type: functional
HeLa [16] = test: Cell cycle arrest at G2 phase in human HeLa cells at 2 uM treated 8 hr and measured 12 hr post-synchrony release using Propidium iodide staining by FACS analysis; type: functional, cell-based
MDA-MB-435 = test: Toxicity in human MDA-MB-435 cells at IC50 after 3 days by MTT assay; type: cell-based; conditions: mda-mb-435, 72 h
SW480 = test: Toxicity in human SW480 cells at 8 uM by MTT assay; type: cell-based; conditions: sw480, 8 µM
HeLa [17] = test: Cell cycle arrest in synchronized human HeLa cells assessed as inhibition of cytokinesis at 2 uM by time-lapse microscopy; type: functional
HeLa [18] = test: Cell cycle arrest in synchronized human HeLa cells assessed as re-joining to form single binuclear cells at 2 uM by time-lapse microscopy; type: functional, cell-based
HeLa [19] = test: Cell cycle arrest in synchronized human HeLa cells assessed as large multinuclear cell formation at 2 uM by time-lapse microscopy; type: functional, cell-based
HeLa [20] = test: Induction of abberent mitosis in human HeLa cells expressing GFP-H2B assessed as lagging chromosomes at astral side of spindle microtubules at 2 uM treated 1 hr and measured 12 hr post-thymidine release by time-lapse microscopy; type: functional, cell-based
HeLa [21] = test: Induction of abberent mitosis in human HeLa cells expressing GFP-H2B assessed as low survivin staining cells at 2 uM by immunofluorescence method (reference value: 9%); type: functional
HeLa [22] = test: Cell cycle arrest in human HeLa cells assessed as accumulation at G1 phase at 2 uM treated 4 hr and measured 8 hr post double thymidine-synchrony release using propidium iodide staining by FACS analysis (reference value: 6 %); type: functional
HeLa [23] = test: Cell cycle arrest in human HeLa cells assessed as accumulation at S phase at 2 uM treated 6 hr and measured 8 hr post double thymidine-synchrony release using propidium iodide staining by FACS analysis (reference value: 8 %); type: functional; method in brief: as §2
HeLa [24] = test: Cell cycle arrest in human HeLa cells assessed as accumulation at G2/M phase at 2 uM treated 6 hr and measured 8 hr post double thymidine-synchrony release using propidium iodide staining by FACS analysis (reference value: 86 %); type: functional; method in brief: as §2
HeLa [25] = test: Cell cycle arrest in human HeLa cells assessed as accumulation at S phase at 2 uM treated 4 hr and measured 10 hr post double thymidine-synchrony release using propidium iodide staining by FACS analysis (reference value: 1 %); type: functional; method in brief: as §2
HeLa [26] = test: Cell cycle arrest in human HeLa cells assessed as accumulation at S phase at 2 uM treated 6 hr and measured 10 hr post double thymidine-synchrony release using propidium iodide staining by FACS analysis (reference value: 1 %); type: functional; method in brief: as §2

Chain of Cyclin-dependent kinase 4 (Homo sapiens) (P11802 whole entry): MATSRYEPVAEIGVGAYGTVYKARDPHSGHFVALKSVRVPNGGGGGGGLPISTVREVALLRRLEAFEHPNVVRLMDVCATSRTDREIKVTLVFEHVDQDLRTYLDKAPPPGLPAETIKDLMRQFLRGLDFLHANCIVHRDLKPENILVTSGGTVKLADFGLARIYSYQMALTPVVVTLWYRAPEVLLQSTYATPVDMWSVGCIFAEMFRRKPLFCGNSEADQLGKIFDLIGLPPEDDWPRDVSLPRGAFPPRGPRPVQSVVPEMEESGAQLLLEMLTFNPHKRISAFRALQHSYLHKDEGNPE
Chain of Proto-oncogene tyrosine-protein kinase Src (P12931 2-536 limits assumed): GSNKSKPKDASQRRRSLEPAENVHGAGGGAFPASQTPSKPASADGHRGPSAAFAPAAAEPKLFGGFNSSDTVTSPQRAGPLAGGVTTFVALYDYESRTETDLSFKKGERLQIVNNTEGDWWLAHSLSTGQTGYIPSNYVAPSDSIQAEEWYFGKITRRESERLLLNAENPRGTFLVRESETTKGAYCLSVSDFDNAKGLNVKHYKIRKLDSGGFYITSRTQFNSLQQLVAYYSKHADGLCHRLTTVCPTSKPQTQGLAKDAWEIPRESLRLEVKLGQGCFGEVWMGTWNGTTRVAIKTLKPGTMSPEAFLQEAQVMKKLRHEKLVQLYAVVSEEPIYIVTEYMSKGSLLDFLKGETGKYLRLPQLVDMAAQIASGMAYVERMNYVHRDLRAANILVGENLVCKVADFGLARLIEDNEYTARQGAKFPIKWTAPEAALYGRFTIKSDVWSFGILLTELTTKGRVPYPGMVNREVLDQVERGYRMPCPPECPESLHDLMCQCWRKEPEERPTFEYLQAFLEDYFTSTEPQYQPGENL

Structure (SMILES) | pIC50 [1] | Activity (HeLa [2]) | Activity (HeLa [3]) | Activity (HeLa [4]) | Activity (HCT-116 [5]) | Activity (HCT-116 [6]) | inhibition [7] | pIC50 (HCT-116 [8]) | Activity (HeLa [9]) | Time (HeLa [10]) | Activity [11] | Activity (A2058 [12]) | Activity (A2058 [13]) | Activity (A2058 [14]) | Time (HeLa [15]) | Activity (HeLa [16]) | Activity (MDA-MB-435) | Activity (SW480) | inhibition at 2 µM (HeLa [17]) | Activity (HeLa [18]) | further results
COc1cccc(C(=O)c2sc(Nc3ccc(N4CCN(C(C)C)CC4)cc3)nc2N)c1 | 5.46 | 10% | 49% | 27% | 20% | 4% | Active | 5.96 | 7% | 4 h | 75% | 69% | 7% | inactive | 12 h | Active | Toxic | Toxic | 20% | Active | Activity (HeLa [19]): Active; Activity (HeLa [20]): Active; Activity (HeLa [21]): 18%; Activity (HeLa [22]): 5%; Activity (HeLa [23]): 5%; Activity (HeLa [24]): 88%; Activity (HeLa [25]): 0%; Activity (HeLa [26]): 1%
CN1CCN(c2ccc(Nc3nc(N)c(C(=O)c4ccc5c(c4)OCCO5)s3)cc2)CC1 | 5.49 | 10% | 49% | 27% | 20% | 4% | Active | 5.41 | 7% | 4 h | 75% | 69% | 7% | inactive | 12 h | Active | Toxic | Toxic | 20% | Active | Activity (HeLa [19]): Active; Activity (HeLa [20]): Active; Activity (HeLa [21]): 18%; Activity (HeLa [22]): 5%; Activity (HeLa [23]): 5%; Activity (HeLa [24]): 88%; Activity (HeLa [25]): 0%; Activity (HeLa [26]): 1%
